Assay results as given in ChEMBL document CHEMBL1208669, “Synthesis of 2-(pyrimidin-2-yl)-1-phenyl-2,3,4,9-tetrahydro-1H-beta-carbolines as antileishmanial agents” (Eur J Med Chem, 2010).
Converted amounts (≈) assume the structure as drawn. The source made the active and inactive calls. The calls are words filed in the database; no cut-off is given here.

What was measured:
Leishmania donovani [1] = experiment: Antileishmanial activity against promastigotes of Leishmania donovani MHOM/IN/80/Dd8 after 72 hrs by luciferase reporter gene assay relative to control; format: functional
Outline: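 Dd8 promastigotes transfected with firefly luciferase were kept in medium 199 + 10% FCS with antibiotics under G418. Late-log cells were incubated 72 h with serial drug dilutions, with parallel DMSO dilutions as controls. An aliquot was mixed 1:1 with Steady Glo and luminescence read as RLU. % inhibition = (N − n) × 100/N versus untreated control RLU; tested as serial dilutions or single concentration.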

KB [2] = experiment: Cytotoxicity against human KB cells up to 50 ug/ml by MTT assay; format: functional, cell-based
Vero [3] = experiment: Cytotoxicity against african green monkey Vero cells up to 50 ug/ml by MTT assay; format: cell-based; settings: chlorocebus sabaeus
MCF7 [4] = experiment: Cytotoxicity against human MCF7 cells up to 50 ug/ml by MTT assay; format: functional, cell-based
C-33-A [5] = experiment: Cytotoxicity against human C33A cells up to 50 ug/ml by MTT assay; format: functional, cell-based
Leishmania donovani [6] = experiment: Antileishmanial activity against amastigote of Leishmania donovani MHOM/IN/80/Dd8 infected in mouse J774A1 cells at 0.25 to 10 ug/ml after 72 hrs by luciferase reporter gene assay; format: functional, organism-based; settings: j774.a1
Outline: (§1)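 J774A.1 macrophages were seeded at 1.5 × 10⁴ cells/well in RPMI-1640 + 10% FCS, 37 °C, CO₂, for 24 h. They were then infected with stationary-phase luciferase-transfected Dd8 promastigotes (2.25 × 10⁵/well), which transform to amastigotes. Compounds (0.25–10 range) were added in fresh medium for 72 h. Medium was removed, PBS and Steady Glo added, and luminescence read. Inhibition vs untreated controls; IC50 by logit regression.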

DU-145 [7] = experiment: Cytotoxicity against human DU145 cells up to 50 ug/ml by MTT assay; format: functional, cell-based
Leishmania donovani [8] = experiment: Antileishmanial activity against amastigote of Leishmania donovani MHOM/IN/80/Dd8 infected in mouse J774A1 cells after 72 hrs by luciferase reporter gene assay; format: functional, organism-based; settings: MHOM/IN/80/Dd8, J774.A1, 72 h; outline: as §1
C-33-A [9] = experiment: Cytotoxicity against human C33A cells by MTT assay; format: functional, cell-based
Vero [10] = experiment: Cytotoxicity against african green monkey Vero cells by MTT assay; format: cell-based; settings: chlorocebus sabaeus
DU-145 [11] = experiment: Cytotoxicity against human DU145 cells by MTT assay; format: functional, cell-based
MCF7 [12] = experiment: Cytotoxicity against human MCF7 cells by MTT assay; format: functional, cell-based
[13] = Cytotoxicity against mouse J774A1 cells after 72 hrs by MTT assay; format: cell-based, J774.A1
Outline: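 J774A.1 cells were grown in RPMI + 10% FCS with gentamycin. Exponential cells (1 × 10⁴/well) were exposed to a range of drug concentrations (DMSO stocks diluted in complete medium) for 72 h at 37 °C in humidified CO₂/air. MTT was added, formazan dissolved in DMSO after 15 min shaking, and absorbance read at 544 nm. CC50 is the 50% viability reduction versus medium-only cells.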

[14] = Selectivity index, ratio of CC50 for mouse J774A1 cells to IC50 for amastigote of Leishmania donovani MHOM/IN/80/Dd8; format: functional, J774.A1
Outline: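 Ratio of CC50 (J774A.1 MTT, 72 h) to IC50 against intracellular amastigotes in J774A.1 macrophages (luciferase read-out, 72 h).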

KB [15] = experiment: Cytotoxicity against human KB cells by MTT assay; format: functional, cell-based

Row | SMILES | inhibition (INH) (Leishmania donovani [1]) [%] | Activity (KB [2]) | Activity (Vero [3]) | Activity (MCF7 [4]) | Activity (C-33-A [5]) | IC50 (Leishmania donovani [6]) | Activity (DU-145 [7]) | IC50 (Leishmania donovani [8]; read-out: IC50) [µg/mL] | IC50 (C-33-A [9]) [µg/mL] | IC50 (Vero [10]) [µg/mL] | IC50 (DU-145 [11]) [µg/mL] | IC50 (MCF7 [12]) [µg/mL] | CC50 at 72 h ([13]; read-out: CC50) [µg/mL] | Ratio CC50/IC50 [14] | IC50 (KB [15]) [µg/mL] | IC50 (Leishmania donovani [8]) [µg/mL] | CC50 at 72 h [13] [µg/mL]
1 | COc1ccc(C2c3[nH]c4ccccc4c3CCN2c2nc(Cl)cc(Cl)n2)c(OC)c1 (racemic) | 54.14 | inactive | Non-toxic | inactive | inactive | Not Active | inactive |  |  |  |  |  |  |  |  |  | 
2 | Clc1cc(Cl)nc(N2CCc3c([nH]c4ccccc34)C2c2cccc(Br)c2)n1 (racemic) | 79.65 |  |  |  |  |  |  | 7.79 (≈ 16.4 µM) | 21.7 (≈ 45.8 µM) | 24.3 (≈ 51.2 µM) | 15.8 (≈ 33.3 µM) | 23.4 (≈ 49.3 µM) | 14 (≈ 29.6 µM) | 1.81 | 15.6 (≈ 32.9 µM) |  | 
3 | Cc1ccc(C2c3[nH]c4ccccc4c3CCN2c2nc(Cl)cc(Cl)n2)cc1 (racemic) | 84.15 |  |  |  |  |  |  |  | 24.9 (≈ 60.8 µM) | 33.7 (≈ 82.3 µM) | 20.2 (≈ 49.4 µM) | 28 (≈ 68.4 µM) |  | 4.09 | 21.6 (≈ 52.8 µM) | 6 (≈ 14.7 µM) | 24.6 (≈ 60.1 µM)
4 | N=C(N)c1ccc(OCCCCCOc2ccc(C(=N)N)cc2)cc1 [PENTAMIDINE] | 100 |  |  |  |  |  |  |  |  |  |  |  | 25.1 (≈ 73.9 µM) |  |  |  | 
5 | Clc1cc(Cl)nc(NCCc2c[nH]c3ccccc23)n1 | 99.78 | inactive | Non-toxic | inactive | inactive |  | inactive | 7.34 (≈ 23.9 µM) |  |  |  |  | 20.6 (≈ 67 µM) | 2.8 |  |  | 
6 | COc1cccc(C2c3[nH]c4ccccc4c3CCN2c2nc(Cl)cc(Cl)n2)c1 (racemic) | 44.33 | inactive | Non-toxic | inactive | inactive | Not Active | inactive |  |  |  |  |  |  |  |  |  | 
7 | COc1ccccc1C1c2[nH]c3ccccc3c2CCN1c1nc(Cl)cc(Cl)n1 (racemic) | 38.79 | inactive | Non-toxic | inactive | inactive | Not Active | inactive |  |  |  |  |  |  |  |  |  | 
8 | CN1CCN(c2cc(N3CCN(C)CC3)nc(N3CCc4c([nH]c5ccccc45)C3c3ccc4c(c3)OCO4)n2)CC1 (racemic) | 99.96 |  |  |  |  |  |  | 0.49 (≈ 0.865 µM) | 1.1 (≈ 1.94 µM) | 2.6 (≈ 4.59 µM) | 1.5 (≈ 2.65 µM) | 1.2 (≈ 2.12 µM) | 2.8 (≈ 4.94 µM) | 5.71 | 2 (≈ 3.53 µM) |  | 
9 | COc1ccc(C2c3[nH]c4ccccc4c3CCN2c2nc(Cl)cc(Cl)n2)cc1 (racemic) | 81.68 |  |  |  |  |  |  | 3.57 (≈ 8.39 µM) | 4.2 (≈ 9.87 µM) | 9.8 (≈ 23 µM) | 10.1 (≈ 23.7 µM) | 5.2 (≈ 12.2 µM) |  |  | 4.5 (≈ 10.6 µM) |  | 
10 | CCN1CCN(c2cc(N3CCN(CC)CC3)nc(N3CCc4c([nH]c5ccccc45)C3c3ccc4c(c3)OCO4)n2)CC1 (racemic) | 99.94 |  |  |  |  |  |  | 0.48 (≈ 0.807 µM) | 4.1 (≈ 6.89 µM) | 5.9 (≈ 9.92 µM) | 6.2 (≈ 10.4 µM) | 3.6 (≈ 6.05 µM) | 2.5 (≈ 4.2 µM) | 5.2 | 4.5 (≈ 7.57 µM) |  | 
11 | COc1cc(C2c3[nH]c4ccccc4c3CCN2c2nc(Cl)cc(Cl)n2)cc(OC)c1OC (racemic) | 81.68 | inactive | Non-toxic | inactive | inactive |  | inactive | 3.81 (≈ 7.85 µM) |  |  |  |  |  |  |  |  | 
12 | COc1cc(OC)cc(C2c3[nH]c4ccccc4c3CCN2c2nc(Cl)cc(Cl)n2)c1 (racemic) | 90.57 | inactive | Non-toxic | inactive | inactive | Not Active | inactive |  |  |  |  |  |  |  |  |  | 
13 | CN1CCN(c2cc(N3CCN(C)CC3)nc(NCCc3c[nH]c4ccccc34)n2)CC1 | 100 |  |  |  |  |  |  | 1.74 (≈ 4 µM) | 26 (≈ 59.8 µM) | 29.7 (≈ 68.3 µM) | 21.3 (≈ 49 µM) | 35.2 (≈ 81 µM) | 18.4 (≈ 42.3 µM) | 10.55 | 33.4 (≈ 76.9 µM) |  | 
14 | COc1ccc(C2c3[nH]c4ccccc4c3CCN2c2nc(Cl)cc(Cl)n2)cc1OC (racemic) | 93.06 | inactive | Non-toxic | inactive | inactive |  | inactive | 1.93 (≈ 4.24 µM) |  |  |  |  | 29.8 (≈ 65.4 µM) | 15.43 |  |  | 
15 | COc1ccc(C2c3[nH]c4ccccc4c3CCN2c2nc(N3CCOCC3)cc(N3CCOCC3)n2)cc1OC (racemic) | 85.31 | inactive | Non-toxic | inactive | inactive | Not Active | inactive |  |  |  |  |  |  |  |  |  | 
16 | COc1ccc(OC)c(C2c3[nH]c4ccccc4c3CCN2c2nc(Cl)cc(Cl)n2)c1 (racemic) | 85.34 | inactive | Non-toxic | inactive | inactive | Not Active | inactive |  |  |  |  |  |  |  |  |  | 
17 | c1ccc2c(CCNc3nc(N4CCOCC4)cc(N4CCOCC4)n3)c[nH]c2c1 | 99.72 |  | Non-toxic |  |  |  |  | 3.05 (≈ 7.47 µM) |  |  |  |  | 19.4 (≈ 47.4 µM) | 6.34 |  |  | 
18 | COc1ccc(C2c3[nH]c4ccccc4c3CCN2c2nc(N3CCOCC3)cc(N3CCOCC3)n2)cc1 (racemic) | 97.25 |  |  |  |  |  |  | 4.48 (≈ 8.51 µM) | 2.5 (≈ 4.75 µM) | 7.8 (≈ 14.8 µM) | 4.5 (≈ 8.54 µM) | 3.9 (≈ 7.41 µM) | 67.7 (≈ 128 µM) | 15.1 | 5.1 (≈ 9.68 µM) |  | 
19 | CCc1ccc(C2c3[nH]c4ccccc4c3CCN2c2nc(Cl)cc(Cl)n2)cc1 (racemic) | 60.24 |  |  |  |  |  |  |  | 19.8 (≈ 46.8 µM) | 37.8 (≈ 89.3 µM) | 23 (≈ 54.3 µM) | 32.4 (≈ 76.5 µM) |  | 6.87 | 22.8 (≈ 53.9 µM) | 4.46 (≈ 10.5 µM) | 30.7 (≈ 72.4 µM)
